Screens from PubChem BioAssay.
Hits are enriched below; roughly 1.8% of the tested compounds scored in any of these assays.
NR1D1 modulator: modulators of human Rev-erb alpha DNA binding. P20393. Rev-erbα–FITC-DNA binding, fluorescence polarization, 90 min. activity, % at 10 µM. 370,000 tested, 0.79% active. AID 1259318;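 active means activity above about 14%, limit read from the data; passing the limit was not always enough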;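 further: 0% = DMSO wells with 35 nM protein and 100% = DMSO wells with 750 nM protein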
GalR3 antag: antagonists of human GalR3. O60755. HEK293 GalR3-CNG cAMP membrane potential fluorescence; galR3 body fused to GalR1 C-terminus. inhibition, % at 3 µM. 360,000 tested, 0.44% active. AID 651719;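 active means inhibition above the screen-wide average plus 3 SD, cut at about 13% in these data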;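 further: forskolin and galanin both at EC90 stimulate the cells; cAMP rise reported by CNG channel membrane potential dye signal; 0% = forskolin plus galanin with DMSO and 100% = forskolin alone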
Target sequence (O60755 1-299 limits assumed): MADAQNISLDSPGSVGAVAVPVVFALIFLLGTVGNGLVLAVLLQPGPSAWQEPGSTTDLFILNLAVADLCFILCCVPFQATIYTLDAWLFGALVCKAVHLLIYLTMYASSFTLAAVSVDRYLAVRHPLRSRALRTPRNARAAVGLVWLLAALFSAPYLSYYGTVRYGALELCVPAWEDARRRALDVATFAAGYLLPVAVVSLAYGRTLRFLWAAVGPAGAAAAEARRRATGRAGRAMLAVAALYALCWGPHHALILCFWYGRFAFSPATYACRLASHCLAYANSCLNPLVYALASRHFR
NR2E3 ag-1: agonists of human nuclear receptor NR2E3; Q9Y5X4; GST-NR2E3/biotin-RetCOR TR-FRET, 1536-well; inhibition of corepressor binding, % at 4.78 µM; 320,000 tested, 0.12% active; AID 2300;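 active means percent inhibition above the cutoff of mean plus 3 SD of all tested compounds, set per screening campaign, cut at about 20% in these data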;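 further: 0% = DMSO wells and 100% = biotin wells as full block of FRET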
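System: GST-NR2E3 and biotin-RetCOR proteins; probe or stimulus: 7 nM biotin-RetCOR; doses: compound at 4.8 µM, single dose; schedule: Compound–protein incubation for 5 h at 4 °C; detection: time-resolved FRET; read-out: percent inhibition; controls: biotin wells as high control, 0.6% DMSO wells as low control; format: 1536-well plates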
PG9 Ab binder: binds the HIV-1 gp120 antibody PG9; TR-FRET gp120-PG9 antibody binding; inhibition, % at 6.7 µM; 360,000 tested, 0.43% active; AID 624416; in the data active means inhibition above about 8.5%
NR2E3 ag-2: activates human NR2E3 receptor; CHO-S Gal4-NCOR/VP16-NR2E3 two-hybrid, luciferase; inhibition of corepressor binding, % at 3.98 µM; 360,000 tested, 0.35% active;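 active means inhibition above the mean of all tested compounds plus 3 SD, cut at about 70% in these data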;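 further: 0% = DMSO with NR2E3 transfected cells and 100% = cells lacking NR2E3 construct; higher means lower luciferase signal from less NR2E3 corepressor binding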
GalR3 conf: confirmation of human galanin receptor 3 antagonists; shares compounds with GalR3 antag; HEK293 GalR3 CNG cAMP biosensor, membrane potential fluorescence; galR3 fused to GalR1 carboxy tail; challenged with forskolin and galanin at EC90; inhibition, % at 3 µM; 1,600 tested, 59% active; AID 652245;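 active means inhibition above the primary screen's cutoff, the mean inhibition of all screened compounds plus 3 SD, cut at about 13% in these data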;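 further: 0% = forskolin plus galanin and 100% = forskolin alone with DMSO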
HEK-CNG parental: counter-screen for GalR3 antagonists: nonspecific agonists in parental HEK-CNG cells; shares compounds with GalR3 antag; HEK293-CNG parental cells, cAMP membrane potential fluorescence; normalised: DMSO wells 0%, forskolin wells 100%; activation, % at 3 µM; 1,600 tested, 10% active; in the data active means activation above about 1.3%
NR1D1 mod conf: confirmation of modulators of human Rev-erb alpha DNA binding; AID 1259319; Rev-erb alpha FITC-DNA binding, fluorescence polarization, 90 min; shares compounds with NR1D1 modulator; 3,000 tested, 61% active; activation, % at 25 µM;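 active means activation at or above a set limit, or at least 3 SD above the negative control mean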;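 further: 0% = 35 nM protein with DMSO and 100% = 750 nM protein high control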
RORg counter: affects RORgamma DNA binding in a Rev-erb alpha counter-screen | shares compounds with NR1D1 modulator | purified RORgamma protein-FITC-DNA binding, fluorescence polarization | IC50, µM | 910 tested, 8% active | AID 1259320;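 active means Compounds whose fitted half-maximal concentration for disrupting protein-DNA binding is below 10 micromolar; the record names Rev-erb in its text, so the target is in doubt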
* hit, by the source's call; x = not tested or not shown.

SMILES	NR1D1 modulator	GalR3 antag	NR2E3 ag-1	PG9 Ab binder	NR2E3 ag-2	GalR3 conf	HEK-CNG parental	others
CC[n+]1c(/C=C/C=C/c2ccc(N(C)C)cc2)sc2ccccc21	-12.7	19.4*	-58.0	-252.2	34.4	74.4*	3.5*
COc1ccc(C(=O)N/N=C/C23CC[C@@H](O)CC2(O)CC[C@@H]2[C@@H]3CCC3(C)C(C4=CC(=O)OC4)CCC23O)cc1 (some centres undefined)	-6.3	34.0*	2.5	-1.5	10.6	39.8*	0.7
C[C@H](Cc1ccc(OCC(=O)O)cc1)NC[C@H](O)c1cccc(Cl)c1	-4.9	x	x	-0.1	x	x	x
C=C(C)c1cccc(C(C)(C)NC(=O)NC2CN3CCC2CC3)c1 (centres undefined)	38.5*	0.9	-1.0	-0.4	-6.0	x	x	NR1D1 mod conf=45.9*
O=C(N/N=C/c1c(O)n(CCc2ccccc2)c(=O)[nH]c1=O)c1ccccc1O	0.3	77.2*	-1.4	0.4	-29.1	52.8*	0.0
COC(=O)C1=C(c2cccc(C#N)c2)C[C@@H]2CC[C@H]1N2C(=O)NC1CC1	-2.7	15.5*	2.1	2.5	4.9	12.7*	0.3
COP(=O)(C(=O)Nc1ccccc1)C(CC(C)C)NC(=O)OCc1ccccc1 (centres undefined)	1.3	x	x	x	x	x	x
CC(C)(C)NCC(O)c1ccccc1Cl (centres undefined)	3.5	x	x	x	x	x	x
Cc1cc(N2CCNC[C@@H]2C)ccc1N1CC[C@@H](O)C1	-8.6	-7.4	x	-0.7	x	x	x
COC(=O)C1C(OC(=O)c2ccccc2)CC2CCC1[N+]2(C)C (centres undefined)	12.6	-1.0	x	-0.9	x	x	x
CC(=O)c1cn(CC(=O)NCCc2c[nH]c3ccccc23)c2ccccc12	-0.4	17.6*	2.0	-1.8	-8.5	58.1*	-0.2
OC1CN2CCCC(O)C2C1O (centres undefined)	0.5	-7.1	x	-2.8	x	x	x
O=C(N/N=C/c1c(O)n(CCc2ccc(F)cc2)c(=O)[nH]c1=O)c1ccncc1	3.1	24.8*	2.9	0.1	-28.7	19.0*	0.1
CC(=O)NCCc1c[nH]c2ccccc12	1.0	-3.3	0.4	0.8	-25.6	x	x
COC(=O)C1=C(c2cccc(C#N)c2)C[C@@H]2CC[C@H]1N2C(=O)NC1Cc2ccccc2C1	-3.0	3.1	1.4	-0.1	-11.9	x	x
Cc1ccc(-n2c(O)c(/C=N/c3ncc(Br)cc3Br)c(=O)[nH]c2=O)cc1	131.3*	4.9	2.6	-1.2	-22.1	x	x	NR1D1 mod conf=143.5*;RORg counter=>40
O=C(CN1CCOCC1)c1cccc2ccccc12	6.6	-7.1	1.8	-0.5	-2.9	x	x
Cc1c(C(=O)c2cccc3ccccc23)c2cccc3c2n1[C@H](CN1CCOCC1)CO3	26.8*	-4.2	5.0	-3.1	-35.4	x	x	NR1D1 mod conf=15.7*
O=C(N/N=C/c1c(O)n(Cc2ccc(F)cc2)c(=O)[nH]c1=O)c1ccccc1O	-1.2	12.6*	6.3	0.7	-55.1	5.9	0.2
CC(C)CC(C)N (centres undefined)	18.9*	2.2	1.5	-0.8	-10.5	x	x	NR1D1 mod conf=-2.6
COC(=O)C1=C(c2ccc(OC)c(OC)c2)C[C@@H]2CC[C@H]1N2C(=O)NC1CC1	1.3	15.3*	0.4	0.6	-24.6	0.6	0.1
Cc1cccc2nc(-c3ccccc3)c(-c3ccc(CN4CCC(n5c(=O)[nH]c6cc(Cl)ccc65)CC4)cc3)nc12	-6.8	-7.8	x	-0.7	x	x	x
N=C1c2ccccc2CN1NC(=O)c1ccco1	-1.4	12.6*	x	1.1	11.0	2.2	0.4
N=C1c2ccccc2CN1NC(=O)c1ccc(F)cc1	0.5	-3.5	0.8	-0.2	-12.7	x	x
